# Test results published in ChEMBL document CHEMBL4049456, “Identification of 4-(Aminomethyl)-6-(trifluoromethyl)-2-(phenoxy)pyridine Derivatives as Potent, Selective, and Orally Efficacious Inhibitors of the Copper-Dependent Amine Oxidase, Lysyl Oxidase-Like 2 (LOXL2)” (J Med Chem, 2017).
# How the values were obtained:
# [1] = Protein binding in human plasma; type: ADME, cell-free; conditions: read-out: PPB (converted)
# Mus musculus = assay: Antifibrotic activity in C57BL/6 mouse assessed as reduction of lung fibrosis administered as po qd for 15 days starting 1 day prior to bleomycin instillation measured on day 14 post bleomycin instillation by Masson's trichrome staining-based assay; type: functional
# Procedure, shortened: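 Lung fibrosis induced in male C57BL/6 mice aged 6 to 7 weeks by a single oropharyngeal dose of bleomycin (1.5 U/kg). Compound given orally once daily at 3, 10, 30 or 60 mg/kg for 15 days, starting 1 day before bleomycin. Lungs taken at day 14 post-bleomycin, stained with H&E and Masson's trichrome, and an Ashcroft score assigned.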
# Protein-lysine 6-oxidase = molecular target: T1, Protein-lysine 6-oxidase (Homo sapiens, UniProt P28300); assay: Inhibition of human LOX expressed in HEK cells assessed as reduction of H2O2 production from oxidative deamination of DAP preincubated for 2 hrs followed by substrate addition in presence of 0.1% BSA measured every 2 mins for 1 hr by amplex red reagent-based fluorescence assay; type: cell-based
# T1 sequence (P28300 whole entry): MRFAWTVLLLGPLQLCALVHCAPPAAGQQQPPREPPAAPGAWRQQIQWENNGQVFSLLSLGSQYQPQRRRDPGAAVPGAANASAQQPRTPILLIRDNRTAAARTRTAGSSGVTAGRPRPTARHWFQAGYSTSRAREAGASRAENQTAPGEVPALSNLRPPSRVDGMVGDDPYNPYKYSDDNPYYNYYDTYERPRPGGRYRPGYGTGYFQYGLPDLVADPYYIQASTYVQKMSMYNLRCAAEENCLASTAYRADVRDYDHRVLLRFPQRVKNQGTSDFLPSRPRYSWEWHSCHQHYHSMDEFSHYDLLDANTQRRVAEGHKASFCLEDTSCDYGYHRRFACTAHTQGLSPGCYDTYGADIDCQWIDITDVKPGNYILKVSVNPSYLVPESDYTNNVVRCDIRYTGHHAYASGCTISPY
# Lysyl oxidase homolog 3 = molecular target: T2, Lysyl oxidase homolog 3 (Homo sapiens, UniProt P58215); assay: Inhibition of recombinant human LOXL3 assessed as reduction of H2O2 production from oxidative deamination of DAP preincubated for 2 hrs followed by substrate addition measured every 2 mins for 1 hr by amplex red reagent-based fluorescence assay
# T2 sequence (P58215 whole entry): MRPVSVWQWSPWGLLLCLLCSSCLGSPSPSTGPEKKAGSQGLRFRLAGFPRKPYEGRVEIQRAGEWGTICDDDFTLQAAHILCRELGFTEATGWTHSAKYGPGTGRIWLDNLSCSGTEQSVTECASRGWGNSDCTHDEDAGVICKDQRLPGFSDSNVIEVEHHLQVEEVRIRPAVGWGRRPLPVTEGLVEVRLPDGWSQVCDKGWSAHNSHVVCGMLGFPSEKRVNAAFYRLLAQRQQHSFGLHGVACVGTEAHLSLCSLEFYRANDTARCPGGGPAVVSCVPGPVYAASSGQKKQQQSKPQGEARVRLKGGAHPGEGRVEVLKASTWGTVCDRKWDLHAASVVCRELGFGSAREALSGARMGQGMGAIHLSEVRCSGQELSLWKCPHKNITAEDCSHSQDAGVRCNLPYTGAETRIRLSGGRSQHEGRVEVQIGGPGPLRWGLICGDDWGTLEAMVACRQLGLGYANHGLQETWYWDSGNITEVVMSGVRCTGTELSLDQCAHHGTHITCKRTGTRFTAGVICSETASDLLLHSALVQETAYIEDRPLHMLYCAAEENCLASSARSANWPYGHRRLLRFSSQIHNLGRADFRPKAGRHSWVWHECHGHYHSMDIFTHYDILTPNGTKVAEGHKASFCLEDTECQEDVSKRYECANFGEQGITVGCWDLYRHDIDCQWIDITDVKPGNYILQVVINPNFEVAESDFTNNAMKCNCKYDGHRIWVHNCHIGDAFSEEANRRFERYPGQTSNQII
# Procedure, shortened: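 Purified recombinant human LOXL3 was preincubated with compound for 2 h, then H2O2 produced from DAP deamination was measured.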
# [2] = Cmax in C57BL/6 mouse lung at 30 mg/kg, po by LC-MS/MS analysis; type: ADME, organism-based; design: dose 30 mg/kg, route oral
# Procedure, shortened: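 Normal C57BL/6 mice, n = 3 per time point, received a single oral 30 mg/kg dose formulated in 0.5% methylcellulose.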
# [3] = molecular target: T3, Amine oxidase [copper-containing] 3 (Homo sapiens) (UniProt Q16853); assay: Inhibition of SSAO in human plasma assessed as reduction of H2O2 production from oxidative deamination of benzylamine at 10 uM preincubated for 2 hrs followed by substrate addition measured every 2 mins for 1 hr by amplex red reagent-based fluorescence assay relative to control
# T3 sequence (whole entry): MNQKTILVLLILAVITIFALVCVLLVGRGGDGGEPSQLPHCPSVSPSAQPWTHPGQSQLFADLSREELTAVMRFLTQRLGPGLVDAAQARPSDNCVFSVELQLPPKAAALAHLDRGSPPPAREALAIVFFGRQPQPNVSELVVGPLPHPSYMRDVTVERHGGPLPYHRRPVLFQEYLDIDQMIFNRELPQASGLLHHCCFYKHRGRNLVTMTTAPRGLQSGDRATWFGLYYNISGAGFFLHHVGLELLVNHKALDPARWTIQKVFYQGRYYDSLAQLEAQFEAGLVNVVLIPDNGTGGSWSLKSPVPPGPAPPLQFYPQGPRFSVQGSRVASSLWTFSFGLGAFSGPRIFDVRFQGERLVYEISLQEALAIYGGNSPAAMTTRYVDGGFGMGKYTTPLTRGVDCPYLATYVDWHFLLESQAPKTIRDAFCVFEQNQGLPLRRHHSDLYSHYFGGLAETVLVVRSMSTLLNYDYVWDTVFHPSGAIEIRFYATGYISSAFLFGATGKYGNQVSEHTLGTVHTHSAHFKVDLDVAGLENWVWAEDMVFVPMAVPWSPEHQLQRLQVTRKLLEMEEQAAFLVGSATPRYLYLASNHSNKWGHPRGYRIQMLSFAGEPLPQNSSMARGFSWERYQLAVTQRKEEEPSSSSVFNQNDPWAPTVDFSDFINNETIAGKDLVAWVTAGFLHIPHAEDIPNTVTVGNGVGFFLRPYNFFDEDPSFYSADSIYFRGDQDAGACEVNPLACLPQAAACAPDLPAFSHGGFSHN
# Procedure, shortened: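 Endogenous SSAO in human plasma was the enzyme source and benzylamine the substrate. After a 2 h preincubation with compound, percent inhibition was calculated relative to a vehicle control and to a control containing 1 μM of the known SSAO inhibitor PXS-4681A.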
smiles,measurement,setting,value
Cl.NCc1cc(Oc2cccc(C(=O)N3C[C@@H](O)[C@H](F)C3)c2)nc(C(F)(F)F)c1 (racemic),fraction unbound,[1],0.32
same,Activity,Mus musculus,Dose-dependent effect
same,minimal effective dose,"Mus musculus; C57BL/6, po, read-out: MED",30 mg/kg
same,IC50,Protein-lysine 6-oxidase,35 µM
same,IC50,Lysyl oxidase homolog 3,1.38 µM
same,Cmax,[2],21 µM
same,inhibition,[3],16%
